Structures are written as SMILES. Where only a bound is given, the exact number is not on record here.

The test system of experiment [1] is CHO. As to the kind of experiment: Selectivity ratio of Ki for human adenosine A1 receptor expressed in CHO cells to Ki for human adenosine A2A receptor expressed in CHO cells. It counts as cell-based.
A further experiment addresses T1, Adenosine receptor A3 (Homo sapiens, UniProt P0DMS8).
T1 sequence (P0DMS8 whole entry): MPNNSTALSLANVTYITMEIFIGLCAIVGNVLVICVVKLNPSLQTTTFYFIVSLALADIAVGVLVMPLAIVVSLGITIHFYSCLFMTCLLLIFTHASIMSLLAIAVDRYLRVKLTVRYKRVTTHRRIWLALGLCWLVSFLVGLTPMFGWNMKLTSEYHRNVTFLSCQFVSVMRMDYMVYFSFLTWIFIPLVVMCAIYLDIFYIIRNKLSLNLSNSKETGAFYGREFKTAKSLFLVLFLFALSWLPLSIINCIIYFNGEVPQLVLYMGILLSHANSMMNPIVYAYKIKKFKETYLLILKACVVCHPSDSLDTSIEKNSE
As to the kind of experiment: Displacement of [3H]NECA from human adenosine A3 receptor expressed in CHO cells. It counts as cell-based. The essentials: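 Radioligand [³H]NECA was used on membranes from stably transfected CHO cells, prepared by a 1000g clearing spin then pelleting at 100 000g. Pellets were resuspended in binding buffer, frozen in liquid nitrogen and stored. Nonspecific binding was defined with 100 μM R-PIA.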

The target of a further experiment is Adenosine receptor A2a (Homo sapiens, UniProt P29274). Nature of the experiment: Displacement of [3H]NECA from human adenosine A2A receptor expressed in CHO cells. The format is cell-based. Background: Displacement assays read how much labelled ligand stays bound in the presence of the test substance.
Chain of Adenosine receptor A2a (P29274 whole entry): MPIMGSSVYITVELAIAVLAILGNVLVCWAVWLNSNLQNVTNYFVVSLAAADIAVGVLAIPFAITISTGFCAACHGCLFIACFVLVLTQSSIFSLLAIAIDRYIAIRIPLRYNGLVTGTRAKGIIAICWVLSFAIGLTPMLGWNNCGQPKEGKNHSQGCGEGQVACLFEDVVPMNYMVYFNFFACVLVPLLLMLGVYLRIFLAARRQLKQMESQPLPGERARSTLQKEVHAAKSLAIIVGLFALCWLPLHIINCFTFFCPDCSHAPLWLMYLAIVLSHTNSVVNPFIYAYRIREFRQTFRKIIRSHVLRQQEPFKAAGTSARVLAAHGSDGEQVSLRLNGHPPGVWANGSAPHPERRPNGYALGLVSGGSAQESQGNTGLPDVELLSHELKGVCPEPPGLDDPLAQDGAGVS
For a further experiment, the target named is T2, Adenosine receptor A2b (Homo sapiens, UniProt P29275).
T2 sequence (P29275 whole entry): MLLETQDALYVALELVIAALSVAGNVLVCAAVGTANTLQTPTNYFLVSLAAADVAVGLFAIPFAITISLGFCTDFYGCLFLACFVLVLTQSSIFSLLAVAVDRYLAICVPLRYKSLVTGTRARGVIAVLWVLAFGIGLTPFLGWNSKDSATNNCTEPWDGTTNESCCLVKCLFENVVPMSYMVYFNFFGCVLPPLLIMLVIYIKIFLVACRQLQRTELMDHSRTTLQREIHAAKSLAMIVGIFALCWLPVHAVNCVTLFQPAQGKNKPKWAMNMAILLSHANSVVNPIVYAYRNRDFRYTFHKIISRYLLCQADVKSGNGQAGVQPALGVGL
As to the kind of experiment: Antagonist activity at human adenosine A2B receptor expressed in CHO cells assessed as inhibition of NECA-stimulated adenylyl cyclase activity. The format is functional, cell-based. Summed up: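 Membranes from stably transfected CHO cells, made with a single high-speed centrifugation of the homogenate. Incubated 20 min with about 150 000 cpm [α-³²P]ATP, in a mixture without EGTA and NaCl. IC50 for concentration-dependent inhibition of NECA-stimulated adenylyl cyclase was fitted with the Hill equation and converted to Ki by Cheng–Prusoff.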

Experiment [2] addresses Adenosine receptors; A1 & A3 (Homo sapiens) (UniProt P30542+P0DMS8). Nature of the experiment: Selectivity ratio of Ki for human adenosine A1 receptor expressed in CHO cells to Ki for human adenosine A3 receptor expressed in CHO cells. The format is cell-based.
The next experiment addresses T3, Adenosine receptor A1 (Homo sapiens, UniProt P30542).
T3 sequence (P30542 whole entry): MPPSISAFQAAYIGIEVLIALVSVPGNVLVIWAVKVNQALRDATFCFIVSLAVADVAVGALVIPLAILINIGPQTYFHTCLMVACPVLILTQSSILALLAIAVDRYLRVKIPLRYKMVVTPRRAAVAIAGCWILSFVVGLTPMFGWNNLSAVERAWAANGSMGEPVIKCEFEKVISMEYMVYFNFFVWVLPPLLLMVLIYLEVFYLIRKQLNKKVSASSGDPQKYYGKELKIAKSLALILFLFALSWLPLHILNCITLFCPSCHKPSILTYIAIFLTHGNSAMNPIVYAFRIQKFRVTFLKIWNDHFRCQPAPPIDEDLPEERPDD
As to the kind of experiment: Displacement of [3H]CCPA from human adenosine A1 receptor expressed in CHO cells. The format is cell-based. The essentials:
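Stably transfected CHO cells were homogenised and spun at 1000g to remove nuclei and fragments. Membranes were then pelleted at 100 000g, resuspended in binding buffer, frozen in liquid nitrogen and stored. Radioligand was [³H]CCPA, with nonspecific binding defined by 1 mM theophylline.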

Experiment [3] relates to CHO. As to the kind of experiment: Selectivity ratio of Ki for human adenosine A2A receptor expressed in CHO cells to Ki for human adenosine A3 receptor expressed in CHO cells. It counts as cell-based.

For `CCOC(=O)c1cnc(NC2CCCCCC2)n2nc(-c3ccco3)nc12`, the Ratio Ki in the experiment on CHO [1] amounted to 0.98; in experiment [2], 0.72; in the experiment on CHO [3], 0.73. Also, the Ki was 321 nM on Adenosine receptor A3, 235 nM at Adenosine receptor A2a, more than 10000 nM on Adenosine receptor A2b and 231 nM at Adenosine receptor A1.

In the case of `CCOC(=O)c1cnc(NCc2ccc(OC)cc2)n2nc(-c3ccco3)nc12`, the Ratio Ki with CHO [1] was found to be 8.8; in experiment [2] it was 21.7; in the experiment with CHO [3], 2.46. Besides, the Ki at Adenosine receptor A3 was found to be 57.6 nM; at Adenosine receptor A2a it was 142 nM; on Adenosine receptor A2b it was 4810 nM; at Adenosine receptor A1, 1250 nM.

Take `O=C(O)c1cnc(NCc2ccc(F)cc2)n2nc(-c3ccco3)nc12`: the results for the Ratio Ki (in the experiment with CHO [1]; in experiment [2]; in the experiment with CHO [3]) were more than 15.6, more than 7.14 and 0.46, respectively. Besides, the Ki on Adenosine receptor A3 was 14000 nM; on Adenosine receptor A2a, 6390 nM; at Adenosine receptor A2b, more than 30000 nM; on Adenosine receptor A1, more than 100000 nM.

In the case of `O=C(Cc1ccccc1)Nc1ncc(C(=O)NCCc2ccccc2)c2nc(-c3ccco3)nn12`, the Ratio Ki with CHO [1] was found to be 11.3; in experiment [2], 0.57; in the experiment on CHO [3], 0.05. Further, the Ki on Adenosine receptor A3 was 553 nM; at Adenosine receptor A2a, 28.1 nM; at Adenosine receptor A2b, more than 30000 nM; at Adenosine receptor A1, 317 nM.

As for `O=C(O)c1cnc(NC2CC2)n2nc(-c3ccco3)nc12`, the values for the Ratio Ki (in the experiment with CHO [1]; in experiment [2]; in the experiment with CHO [3]) were 1.86, 6.73 and 3.61, respectively. Moreover, the inhibitory constant (Ki) on Adenosine receptor A3 is 165 nM; at Adenosine receptor A2a it was 596 nM; at Adenosine receptor A2b it was more than 10000 nM; on Adenosine receptor A1, 1110 nM.

Turning to `CNC(=O)c1cnc(NC(=O)Nc2ccccc2)n2nc(-c3ccco3)nc12`, the values for the Ratio Ki (with CHO [1]; in experiment [2]; in the experiment with CHO [3]) were 21.9, 0.17 and 0.01, respectively. Moreover, the Ki is 730 nM at Adenosine receptor A3, 5.76 nM on Adenosine receptor A2a, 1180 nM at Adenosine receptor A2b and 126 nM on Adenosine receptor A1.

With `CCOC(=O)c1cnc(NCc2ccccc2)n2nc(-c3ccco3)nc12`, the Ratio Ki with CHO [1] came out at 29.4; in experiment [2] it was 94; in the experiment on CHO [3], 3.2. In addition, the Ki at Adenosine receptor A3 came out at 10 nM; on Adenosine receptor A2a, 32 nM; at Adenosine receptor A2b, 2510 nM; at Adenosine receptor A1 it was 940 nM.

As to `CCOC(=O)c1cnc(NCCOC)n2nc(-c3ccco3)nc12`, the Ratio Ki was 7.77 with CHO [1], 21.6 in experiment [2] and 2.78 with CHO [3]. Moreover, the inhibition constant Ki was 105 nM on Adenosine receptor A3, 292 nM on Adenosine receptor A2a, more than 10000 nM on Adenosine receptor A2b and 2270 nM on Adenosine receptor A1.

Consider `CCOC(=O)c1cnc(NCc2ccc(C)cc2)n2nc(-c3ccco3)nc12`, for which the Ratio Ki stood at 11 in the experiment with CHO [1], 23.9 in experiment [2] and 2.17 with CHO [3]. The Ki on Adenosine receptor A3 was determined as 56.1 nM; at Adenosine receptor A2a it was 122 nM; at Adenosine receptor A2b it was 10000 nM; on Adenosine receptor A1, 1340 nM.

Regarding `Cc1ccc(CNc2ncc(C(=O)O)c3nc(-c4ccco4)nn23)cc1`, the Ratio Ki in the experiment with CHO [1] stood at 2.29; in experiment [2], 3.63; in the experiment on CHO [3], 1.58. Moreover, the inhibitory constant (Ki) at Adenosine receptor A3 is 751 nM; at Adenosine receptor A2a, 1190 nM; on Adenosine receptor A2b, more than 10000 nM; at Adenosine receptor A1, 2730 nM.

With `O=C(Nc1ncc(C(=O)O)c2nc(-c3ccco3)nn12)NC1CCCCC1`, the Ratio Ki in the experiment on CHO [1] was more than 4.05; in experiment [2], more than 1.68; with CHO [3], 0.42. Moreover, the Ki on Adenosine receptor A3 is 59400 nM; at Adenosine receptor A2a it was 24700 nM; on Adenosine receptor A2b, more than 30000 nM; on Adenosine receptor A1 it was more than 100000 nM.

For `CNC(=O)c1cnc(N)n2nc(-c3ccco3)nc12`, the values for the Ratio Ki (in the experiment on CHO [1]; in experiment [2]; in the experiment with CHO [3]) were 9, 0.22 and 0.02, respectively. The inhibition constant Ki on Adenosine receptor A3 was found to be 609 nM; at Adenosine receptor A2a, 15 nM; at Adenosine receptor A2b, 2030 nM; on Adenosine receptor A1 it was 135 nM.

As to `CCCCC(CC)CNc1ncc(C(=O)O)c2nc(-c3ccco3)nn12` (centres undefined), the Ratio Ki with CHO [1] turned out to be 0.05; in experiment [2] it was 0.11; with CHO [3], 2.06. The Ki is 16400 nM at Adenosine receptor A3, 33800 nM on Adenosine receptor A2a, more than 10000 nM on Adenosine receptor A2b and 1780 nM on Adenosine receptor A1.

As to `Nc1ncc(C(=O)NCCc2ccccc2)c2nc(-c3ccco3)nn12`, the values for the Ratio Ki (in the experiment with CHO [1]; in experiment [2]; with CHO [3]) were 5.14, 0.41 and 0.08, respectively. For the same molecule, the inhibition constant Ki on Adenosine receptor A3 worked out at 140 nM; on Adenosine receptor A2a it was 11.1 nM; on Adenosine receptor A2b it was 5320 nM; at Adenosine receptor A1, 57.1 nM.

Regarding `CCNc1ncc(C(=O)OCC)c2nc(-c3ccco3)nn12`, the Ratio Ki in the experiment on CHO [1] is 3.22; in experiment [2], 49.1; in the experiment on CHO [3], 15.2. Moreover, the Ki is 3.3 nM on Adenosine receptor A3, 50.3 nM on Adenosine receptor A2a, 3060 nM on Adenosine receptor A2b and 162 nM at Adenosine receptor A1.

Regarding `CCOC(=O)c1cnc(NC2CCCC2)n2nc(-c3ccco3)nc12`, the Ratio Ki stood at 0.79 with CHO [1], 0.98 in experiment [2] and 1.24 in the experiment with CHO [3]. Moreover, the Ki at Adenosine receptor A3 was found to be 35 nM; on Adenosine receptor A2a, 43.4 nM; on Adenosine receptor A2b, 4620 nM; at Adenosine receptor A1 it was 34.4 nM.

As for `CCNc1ncc(C(=O)O)c2nc(-c3ccco3)nn12`, the values for the Ratio Ki (in the experiment with CHO [1]; in experiment [2]; in the experiment on CHO [3]) were 3.23, 24.8 and 7.67, respectively. The inhibition constant Ki on Adenosine receptor A3 is 480 nM; at Adenosine receptor A2a it was 3680 nM; at Adenosine receptor A2b, more than 10000 nM; at Adenosine receptor A1, 11900 nM.

As to `CCOC(=O)c1cnc(NC2CCCCC2)n2nc(-c3ccco3)nc12`, the values for the Ratio Ki (in the experiment with CHO [1]; in experiment [2]; in the experiment on CHO [3]) were 2.39, 1.08 and 0.45, respectively. The Ki at Adenosine receptor A3 is 131 nM; on Adenosine receptor A2a, 58.9 nM; at Adenosine receptor A2b, more than 10000 nM; on Adenosine receptor A1 it was 141 nM.

`CCOC(=O)c1cnc(N2CCCCC2)n2nc(-c3ccco3)nc12`: the results for the Ratio Ki (in the experiment on CHO [1]; in experiment [2]; in the experiment on CHO [3]) were 1.08, 5 and 4.62, respectively. For the same molecule, the Ki on Adenosine receptor A3 was 1770 nM; at Adenosine receptor A2a, 8180 nM; at Adenosine receptor A2b, more than 10000 nM; on Adenosine receptor A1, 8860 nM.

Regarding `CCOC(=O)c1cnc(N)n2nc(-c3ccco3)nc12`, the values for the Ratio Ki (in the experiment with CHO [1]; in experiment [2]; in the experiment with CHO [3]) were 55.7, 0.78 and 0.01, respectively. In addition, the Ki at Adenosine receptor A3 is 238 nM; on Adenosine receptor A2a it was 3.32 nM; on Adenosine receptor A2b, 1110 nM; on Adenosine receptor A1, 185 nM.

Take `CCOC(=O)c1cnc(N(C)C)n2nc(-c3ccco3)nc12`: the Ratio Ki amounted to 2.07 in the experiment with CHO [1], 48.7 in experiment [2] and 23.6 in the experiment on CHO [3]. For the same molecule, the Ki on Adenosine receptor A3 was 275 nM; on Adenosine receptor A2a it was 6480 nM; on Adenosine receptor A2b, more than 10000 nM; on Adenosine receptor A1, 13400 nM.

Regarding `CCCCC(CC)CNc1ncc(C(=O)OCC)c2nc(-c3ccco3)nn12` (centres undefined), the figures for the Ratio Ki (with CHO [1]; in experiment [2]; in the experiment on CHO [3]) were 5.35, 29.3 and 5.47, respectively. Further, the inhibition constant Ki is 39.3 nM on Adenosine receptor A3, 215 nM on Adenosine receptor A2a, more than 10000 nM on Adenosine receptor A2b and 1150 nM at Adenosine receptor A1.

For orientation: Ki means the equilibrium dissociation constant of an inhibitor or competing ligand from its target.
